Assay type in all cases: functional
Assay [1] concerns Plasma. Nature of the assay: Anticoagulant activity in human plasma assessed as activated partial […] time at 30 ug/ml. Summed up: (§1)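 Citrated plasma from healthy human donors (blood into 2.5% sodium citrate, spun 5400 rpm, 4 °C, 20 min, stored -70 °C). Plasma 90 µl plus 10 µl compound in water, 1 min at 37 °C. APTT reagent added, 5 min at 37 °C, then CaCl2 added. Clotting time read on a coagulometer. Saline control, heparin reference. Index = sample APTT/control APTT. Mean of five trials.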

Assay [2] has as its system Plasma. Nature of the assay: Anticoagulant activity in human plasma assessed as activated partial […] time at 60 ug/ml. In short, it runs like this: as §1
The test system of assay [3] is Plasma. Kind of assay: Anticoagulant activity in human plasma assessed as activated partial […] time index at 30 ug/ml relative to control. Summed up:
as §1

Assay [4] has as its system Plasma. Kind of assay: Anticoagulant activity in human plasma assessed as activated partial […] time index at 60 ug/ml relative to control. Summed up:
as §1

Assay [5] has as its system Plasma. Kind of assay: Anticoagulant activity in human plasma assessed as prothrombin time at 30 ug/ml. In short, it runs like this:
(§2)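 Citrated human donor plasma (2.5% sodium citrate, spun 5400 rpm at 4 °C for 20 min, kept at -70 °C). 90 µl plasma with 10 µl aqueous compound, incubated 10 min at 37 °C. Pre-incubated PT reagent (200 µl) added, clotting time recorded. Normal saline as control. PT index = sample PT/control PT. Mean of five trials.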

Assay [6] has as its system Plasma. Nature of the assay: Anticoagulant activity in human plasma assessed as prothrombin time at 60 ug/ml. Summed up: as §2
The subject of assay [7] is Plasma. Kind of assay: Anticoagulant activity in human plasma assessed as prothrombin time index at 30 ug/ml relative to control. Summed up: as §2
Assay [8] concerns Plasma. Nature of the assay: Anticoagulant activity in human plasma assessed as prothrombin time index at 60 ug/ml relative to control. In short, it runs like this:
as §2

The text below walks through data of ChEMBL document CHEMBL1667797, “Synthesis and anticoagulant activity of a new series of 1,4-dihydropyridine derivatives” (2011).

Molecules are shown by their SMILES. Bounds are passed on as bounds.

Consider `COc1ccc(C2C(C(=O)NNC(N)=S)=C(C)NC(C)=C2C(=O)NNC(N)=S)cc1`, for which the results for the APTT in the assay on Plasma [1] and in the assay with Plasma [2] were 64.7 s and 120.2 s, respectively. Further, the Ratio in the assay with Plasma [3] turned out to be 1.85; in the assay with Plasma [4], 3.3; with Plasma [7], 2.03; with Plasma [8] it was 4.71. Moreover, the results for the PT with Plasma [5] and in the assay with Plasma [6] were 45.7 s and 93.4 s, respectively.
Turning to `CC1=C(C(=O)NNC(N)=S)C(c2ccc(Cl)cc2)C(C(=O)NNC(N)=S)=C(C)N1`, the APTT in the assay with Plasma [1] was 90.7 s; in the assay on Plasma [2], 200.4 s. Besides, the Ratio is reported as 2.49 in the assay on Plasma [3], 5.5 in the assay with Plasma [4], 0 with Plasma [7] and 1.24 in the assay on Plasma [8]. For the same molecule, the PT with Plasma [6] is 33.8 s.
For `CC1=C(C(=O)NNC(N)=S)C(c2ccc(O)cc2)C(C(=O)NNC(N)=S)=C(C)N1`, the APTT amounted to 400.8 s in the assay on Plasma [1] and 882.7 s with Plasma [2]. Besides, the Ratio turned out to be 11 in the assay on Plasma [3], 24.25 in the assay on Plasma [4], 2.3 in the assay with Plasma [7] and 3.5 with Plasma [8]. The PT with Plasma [5] is listed as 45.6 s; in the assay with Plasma [6] it was 70.8 s.
Turning to `CC1=C(C(=O)NNC(N)=S)C(c2ccc([N+](=O)[O-])cc2)C(C(=O)NNC(N)=S)=C(C)N1`, the APTT with Plasma [1] was determined as 321.2 s; in the assay with Plasma [2] it was 721.8 s. In addition, the Ratio came to 8.82 in the assay on Plasma [3], 19.82 in the assay with Plasma [4] and 2.66 with Plasma [8]. Moreover, the results for the PT in the assay with Plasma [5] and with Plasma [6] were 24.7 s and 52.8 s, respectively.
`CC1=C(C(=O)NNC(N)=S)C(c2ccccc2)C(C(=O)NNC(N)=S)=C(C)N1`: the APTT with Plasma [1] is reported as 87.5 s; with Plasma [2] it was 182.4 s. For the same molecule, the Ratio in the assay with Plasma [3] is recorded as 2.4; in the assay on Plasma [4], 5.01; with Plasma [7], 0; in the assay with Plasma [8] it was 2.31. Besides, the PT in the assay with Plasma [6] is given as 45.8 s.
For `CC1=C(C(=O)NNC(N)=S)C(c2ccco2)C(C(=O)NNC(N)=S)=C(C)N1`, the values for the APTT in the assay with Plasma [1] and with Plasma [2] were 720.35 s and above 1000 s, respectively. The Ratio in the assay with Plasma [3] turned out to be 19.78; in the assay on Plasma [4], 27.47; with Plasma [7] it was 12.14; in the assay with Plasma [8] it was 21.22. The PT in the assay on Plasma [5] is given as 240.42 s; with Plasma [6], 420.21 s.
In the case of `CC1=C(C(=O)NNC(N)=S)C(c2ccc(N(C)C)cc2)C(C(=O)NNC(N)=S)=C(C)N1`, the figures for the APTT with Plasma [1] and with Plasma [2] were 221.8 s and 480 s, respectively. Further, the Ratio in the assay with Plasma [3] turned out to be 6.09; in the assay with Plasma [4], 13.18; in the assay with Plasma [7] it was 1.09; in the assay on Plasma [8] it was 2.43. Besides, the values for the PT in the assay with Plasma [5] and with Plasma [6] were 21.6 s and 48.2 s, respectively.
